Reference: ChEMBL document CHEMBL1140145, “Identification of non-nucleoside DNA synthesis inhibitors of vaccinia virus by high-throughput screening” (J Med Chem, 2008)
Active and inactive are the calls of the source. The calls are words filed in the database; no cut-off is given here.

Key:
[1] = tested on: Vaccinia virus; experiment: Antiviral activity against Vaccinia virus WR in BSC1 cells assessed as protection from virus-induced lysis of cell monolayer after 20 hrs; format: functional, organism-based; details: Orthopoxvirus vaccinia, BSC-1, 20 h
[2] = Cytotoxicity against african green monkey BSC1 cells after 72 hrs WST-1 based assay; format: cell-based, BSC-1; details: chlorocebus aethiops, read-out: TC50
In short: (§1)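 Uninfected BS-C-1 cells in phenol red-free medium, seeded 5000 (20 h), 1000 (3-day) or 200 (5-day) cells/well, exposed next day to compound in two-fold serial dilutions (top 200 µM; 1% DMSO final) at 37°C. WST-1 added 30 min, A450 read. Triplicates; percent cytotoxicity vs DMSO fitted four-parameter sigmoidal for TC50.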

[3] = tested on: Vaccinia virus; experiment: Antiviral activity against Vaccinia virus WR in BSC1 cells assessed as reduction in plaque formation after 20 hrs; format: functional, organism-based; details: Orthopoxvirus vaccinia, BSC-1, 20 h
[4] = Cytotoxicity against african green monkey BSC1 cells after 20 hrs WST-1 based assay; format: cell-based, BSC-1; details: chlorocebus aethiops, read-out: TC50; in short: as §1
[5] = tested on: Vaccinia virus; experiment: Antiviral activity against Vaccinia virus WR in BSC1 cells assessed as retention of antiviral potency by measuring exogenous double stranded DNA trapping; format: functional, organism-based; details: Orthopoxvirus vaccinia, BSC-1
[6] = tested on: Vaccinia virus; experiment: Inhibition of Vaccinia virus DNA synthesis in by rapid plate assay; format: functional, organism-based; details: Orthopoxvirus vaccinia
[7] = Cytotoxicity against african green monkey BSC1 cells up to 200 uM after 20 to 120 hrs WST-1 based assay; format: cell-based; details: chlorocebus aethiops, bsc-1; in short: as §1
[8] = tested on: Vaccinia virus; experiment: Antiviral activity against Vaccinia virus WR in BSC1 cells assessed as reduction in plaque formation up to 200 uM after 20 hrs; format: functional, organism-based; details: Orthopoxvirus vaccinia, BSC-1
[9] = tested on: Vaccinia virus; experiment: Antiviral activity against Vaccinia virus WR in BSC1 cells assessed as protection from virus-induced lysis of cell monolayer up to 200 uM after 20 hrs; format: functional, organism-based; details: Orthopoxvirus vaccinia, BSC-1
[10] = Cytotoxicity against african green monkey BSC1 cells after 120 hrs WST-1 based assay; format: cell-based, BSC-1; details: chlorocebus aethiops, read-out: TC50; in short: as §1
[11] = Selectivity index, TC50 for african green monkey BSC1 cells after 20 hrs to EC50 for Vaccinia virus WR in BSC1 cells after 20 hrs by cell protection assay; format: toxicity, cell-based, BSC-1; details: read-out: Selectivity Index

Compound | EC50 [1] [µM] | CC50 at 72 h [2] [µM] | EC50 [3] [µM] | CC50 at 20 h [4] [µM] | Activity [5] | IC50 [6] [µM] | Activity [7] | Activity [8] | Activity [9] | CC50 at 120 h [10] [µM] | selectivity ratio at 20 h [11]
N/N=C1\CCCc2c1[nH]c1ccc(C(=O)NN)cc21 | 193 | 35 | 100 | > 200 | inactive | – | – | – | – | – | –
CCOC(=O)CCc1c(CC(=O)OCC)c[nH]c1/C=N/O.Cl | – | – | – | – | – | 3.8 | Toxic | inactive | inactive | – | –
O=C(O)Cn1c2ccc(Cl)cc2c2nc3ccccc3nc21 | 100 | 13 | 50 | > 100 | Active | – | – | – | – | 30 | –
CCNc1nc(SCc2ccc(Cl)cc2)nc2sc3c(c12)CCN(C)C3 | 45 | – | 15 | 115 | Active | 129 | – | – | – | 5 | 2.6
COc1ccc2nc(NC(=N)N)nc(C)c2c1 | – | – | – | – | – | 7.4 | Toxic | inactive | inactive | – | –
Cc1ccc2c(Sc3ccc(Cl)cc3)c(C(=O)O)[nH]c2c1 | – | 174 | 75 | > 200 | Active | 43 | – | – | – | 120 | > 1.5
Cc1cc(/N=C/c2cc(Cl)cc(Cl)c2O)no1 | 95 | 50 | 75 | > 200 | Active | 30 | – | – | – | 20 | > 2.1
O=C(O)c1ccc(CS(=O)(=O)c2ccccc2)o1 | – | – | – | – | – | 7.4 | Toxic | inactive | inactive | – | –
CC(=O)n1c2ccccc2c2nc(C)sc21 | – | > 200 | 100 | > 200 | Active | 111 | – | – | – | 75 | > 1
Cc1ccc2oc(-c3ccccc3)c/c(=N\CCO)c2c1 | 57 | – | 40 | > 200 | inactive | 25 | – | – | – | 12 | > 3.5
OC(CN1CCNCC1)Cn1c2ccc(Br)cc2c2cc(Br)ccc21 (configuration not stated) | – | – | – | – | – | 6.3 | Toxic | inactive | inactive | – | –
CCN(CC)CCCNc1nc2cc(OC)c(OC)cc2c2nc(-c3ccccc3)nn12 | – | – | – | – | – | 5.9 | Toxic | inactive | inactive | – | –
Cc1c(/N=C/c2cc(Br)cc(Br)c2O)cccc1C(=O)O | 100 | 38 | 75 | > 200 | Active | 26 | – | – | – | 20 | > 2
BrCc1ccc(-c2noc(-c3ccncc3)n2)cc1 | – | – | – | – | – | 1.3 | Toxic | inactive | inactive | – | –
O=C(NCCCN1CCCC1)c1cc2c(Cl)nc3ccccc3c2s1 | – | – | – | – | – | 10 | Toxic | inactive | inactive | – | –
CCC/N=c1\cc(-c2ccccc2)oc2ccc(C)cc12 | 57 | – | 25 | > 200 | inactive | – | – | – | – | 10 | –
CC(C)Nc1ccc(Nc2ccnc3cc4ccccc4cc23)cc1 | – | – | – | – | – | 4.1 | Toxic | inactive | inactive | – | –

Compound | EC50 [1] [µM] | CC50 at 72 h [2] [µM] | EC50 [3] [µM] | CC50 at 20 h [4] [µM] | Activity [5] | IC50 [6] [µM] | Activity [7] | Activity [8] | Activity [9] | CC50 at 120 h [10] [µM] | selectivity ratio at 20 h [11]
CN(C)c1ccc(-c2cccc(-c3ccc(N(C)C)cc3)[o+]2)cc1 | – | – | – | – | – | 3 | Toxic | inactive | inactive | – | –
CN(C)CC/N=c1\cc(-c2ccccc2)oc2ccc(Cl)cc12 | – | – | – | – | – | 6.7 | Toxic | inactive | inactive | – | –
CCOC(=O)c1cnc2c(C)c(C)ccc2c1NCCCN(C)C | – | – | – | – | – | 5 | Toxic | inactive | inactive | – | –
CC[n+]1cc(/C=C2\SC=CN2C)c(C)c2cc(OC)c3ccccc3c21 | – | – | – | – | – | 3.5 | Toxic | inactive | inactive | – | –
O=C(Nc1ccccc1C(=O)O)OCC1c2ccccc2-c2ccccc21 | – | 40 | 75 | > 200 | Active | 26 | – | – | – | 20 | > 1.9
COc1ccc2c(c1)C=C/C(=C\c1sc3ccccc3[n+]1C)N2C.[Cl-] | – | – | – | – | – | 4 | Toxic | inactive | inactive | – | –
Cc1cc(NCCN2CCCCC2)c2ccc3ccccc3c2n1 | – | – | – | – | – | 6 | Toxic | inactive | inactive | – | –
CC1CCCC(C)N1CCNc1nc2ccccc2c2nc(-c3ccccc3)nn12 (configuration not stated) | – | – | – | – | – | 7.3 | Toxic | inactive | inactive | – | –
Cc1csc2c(N3CCN(C(=O)NC(C)(C)C)CC3)ncnc12 | 50 | – | 15 | 157 | Active | 12 | – | – | – | 40 | 3.1
Cc1ccc2nc(Cl)c3cc(C(=O)N(CCN(C)C)Cc4ccco4)sc3c2c1 | – | – | – | – | – | 10 | Toxic | inactive | inactive | – | –
CN(C)CCc1cc2c(c3c1ccc1ccccc13)OCO2 | – | – | – | – | – | 5.4 | Toxic | inactive | inactive | – | –
CC1=CC(C)(C)N=C(Nc2nc(C)c3cc(C)cc(C)c3n2)N1 | – | – | – | – | – | 5.3 | Toxic | inactive | inactive | – | –
CCN1CCN(c2ccc(Nc3ccnc4cc5ccccc5cc34)cc2)CC1 | – | – | – | – | – | 0.5 | Toxic | inactive | inactive | – | –
CCOC(=O)c1c(NC(=O)/C=C/C(=O)O)sc(C)c1-c1ccccc1 | 30 | – | 25 | 159 | Active | 374 | – | – | – | – | –
Nc1ccn(C[C@@H](CO)OCP(=O)(O)O)c(=O)n1 [CIDOFOVIR] | – | > 500 | 50 | > 500 | Active | – | – | – | – | 300 | > 3.8
N=C1/C(=C/c2coc3ccccc3c2=O)C(=O)N=C2SC=NN12 | – | > 200 | – | > 200 | Active | 75 | – | – | – | 50 | > 1
